# Calls of active or inactive are those of the source.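 The calls were made as follows, unless noted: active = viability at or below 10% of carrier control in both of two separate runs; inconclusive = viability at or below 10% in only one of the two runs; inactive = the rest.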
# How the values were obtained:
# [1] = reducers of endogenous Her2 protein level, primary screen, SKBR3 breast tumor cells, AlphaScreen, ATP viability (AID 461;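 active = Her2 level under about 52% in both replicate screens, with viability over 70% of control, limit read from the data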;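 as to Her2 level: lower value means less Her2 protein in the cells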;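 as to viability: percent of carrier control wells set as 100% viability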); settings: 18-24 h, measured here: SKBR3 viability, ATP luminescence, at 10 µM
# [2] = biological target: Receptor tyrosine-protein kinase erbB-2 (Homo sapiens) (UniProt P04626); assay: as above; settings: 18-24 h, at 10 µM, stronger effect = lower value
# Chain of Receptor tyrosine-protein kinase erbB-2 (Homo sapiens) (P04626 whole entry, looked up): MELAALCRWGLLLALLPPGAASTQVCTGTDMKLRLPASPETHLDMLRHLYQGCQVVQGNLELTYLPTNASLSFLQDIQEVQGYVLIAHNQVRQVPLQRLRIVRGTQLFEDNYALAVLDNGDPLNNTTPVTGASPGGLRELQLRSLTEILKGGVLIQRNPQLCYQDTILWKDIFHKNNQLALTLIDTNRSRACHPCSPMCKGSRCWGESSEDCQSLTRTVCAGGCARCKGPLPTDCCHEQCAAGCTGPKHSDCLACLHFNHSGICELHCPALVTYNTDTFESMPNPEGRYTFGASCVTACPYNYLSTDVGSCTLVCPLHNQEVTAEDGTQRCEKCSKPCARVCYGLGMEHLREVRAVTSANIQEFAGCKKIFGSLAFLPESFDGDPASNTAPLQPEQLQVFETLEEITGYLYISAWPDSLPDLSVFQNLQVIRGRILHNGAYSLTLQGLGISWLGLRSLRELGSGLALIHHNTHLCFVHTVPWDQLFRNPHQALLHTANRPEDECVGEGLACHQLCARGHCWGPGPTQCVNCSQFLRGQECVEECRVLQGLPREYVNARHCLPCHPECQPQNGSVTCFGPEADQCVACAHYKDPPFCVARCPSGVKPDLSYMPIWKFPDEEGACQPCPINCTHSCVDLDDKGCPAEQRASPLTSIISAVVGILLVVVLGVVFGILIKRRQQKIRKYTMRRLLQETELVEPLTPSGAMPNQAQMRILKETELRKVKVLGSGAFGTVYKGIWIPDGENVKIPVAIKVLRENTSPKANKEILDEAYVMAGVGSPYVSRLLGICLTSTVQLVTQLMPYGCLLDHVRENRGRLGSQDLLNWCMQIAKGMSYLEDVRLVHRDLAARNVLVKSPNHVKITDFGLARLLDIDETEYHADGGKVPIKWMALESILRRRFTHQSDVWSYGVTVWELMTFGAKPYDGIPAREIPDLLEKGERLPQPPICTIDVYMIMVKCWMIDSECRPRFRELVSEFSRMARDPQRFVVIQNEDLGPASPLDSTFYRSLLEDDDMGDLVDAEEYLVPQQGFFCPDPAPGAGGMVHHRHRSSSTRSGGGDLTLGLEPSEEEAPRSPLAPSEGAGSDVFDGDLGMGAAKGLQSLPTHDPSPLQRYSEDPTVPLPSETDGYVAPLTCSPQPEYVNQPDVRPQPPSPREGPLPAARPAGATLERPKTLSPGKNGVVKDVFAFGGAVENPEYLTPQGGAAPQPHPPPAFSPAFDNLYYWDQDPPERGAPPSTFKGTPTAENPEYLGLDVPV
# [3] = SK-BR-3 cell growth inhibitors, pilot screen, 24 h, human (AID 572); settings: SK-BR-3 viability, CellTiter-Glo luminescence, at 10 µM, stronger effect = lower value;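 also: compound exposure lasted between 18 and 24 h rather than exactly 24 h; 100% = carrier-treated control wells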
# [4] = HUVEC growth inhibition – cell-based, human, primary screen (AID 575;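 active = viability at or below 30% in both replicate assays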;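 also: 100% = median of untreated cell wells with 0.1% DMSO on each plate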); settings: HUVEC proliferation, CellTiter-Glo luminescence, 72 h; at 10 µM; stronger effect = lower value
# Outline: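 Test system: HUVEC primary cells. Quantity: 1250 endothelial cells in each well. Dosing: single-point 10 µM, DMSO 0.1% final. Incubation: 72 h treatment at 37 °C. Measured by: CTG luminescence. Control set: DMSO cell controls and MePR drug controls. Plate: collagen-coated 384-well format.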
# [5] = growth inhibitors of H69AR lung tumor, primary screen, human, duplicate replicates (AID 580;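 active = viability at or under a set limit in both replicates, limit being median viability minus 3 SD, cut at about 48% in these data, passing the limit was not always enough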;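 also: 100% = mean luminescence of untreated wells and 0% = no signal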); settings: H69AR lung tumor cells viability, ATP luminescence, 72 h; at 10 µM; stronger effect = lower value
# [6] = reversal of MRP1-mediated doxorubicin resistance, pilot screen, H69AR cells, doxorubicin co-treatment (AID 601;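 active = viability loss from added drug above about 55%, and viability with drug at most 40%, in both replicates, limit read from the data, passing the limit was not always enough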); settings: CellTiter-Glo, 72 h, at 10 µM; for differential viability (reversal): stronger effect = higher value
# [7] = 384-well plate pilot, post-Golgi transport modulator project, inhibition of yeast transport mutant growth (AID 636; in the data active = inhibition above about 31%); settings: absorbance 615 nm, about 18 h, stronger effect = higher value
# [8] = growth suppression of yeast trafficking mutant, preliminary HTS, modulators of trafficking downstream of Golgi apparatus project, 1536-format plate, OD 615 nm (AID 637; in the data active = inhibition above about 30%); settings: yeast transport mutant growth, absorbance 615 nm, 18 h; stronger effect = higher value
# [9] = H69AR cells + 2 uM doxorubicin, measured here: viability with 2 uM doxorubicin, stronger effect = lower value
# [10] = H69AR cells, compound alone cytotoxicity
SMILES,viability [1],Her2 level [2],viability [3],viability [4],viability [5],differential viability (reversal) ([6]; H69AR cells + 2 uM doxorubicin),"viability [6, 9]","viability [6, 10]",inhibition [7],inhibition [8]
O=C1NCCCc2c1no[n+]2[O-],100%,103% (inactive),100% (inactive),84.1% (inactive),104% (inactive),4.5% (inactive),99.2%,104%,-0.13% (inactive),-3.71% (inactive)
O=C(c1ncc[nH]1)c1ccccc1C(=O)N1CCOCC1,118%,112% (inactive),118% (inactive),100% (inactive),90.3% (inactive),3.04% (inactive),87.3%,90.3%,-5.21% (inactive),1.75% (inactive)
Cc1cc(NC(=O)C23CCC(C)(C(=O)O2)C3(C)C)no1 (stereo not given),108%,93% (inactive),108% (inactive),96.7% (inactive),97.5% (inactive),8.27% (inactive),89.2%,97.5%,-0.78% (inactive),0.63% (inactive)
CNc1ccc(C(O)(C(F)(F)F)C(F)(F)F)cc1C(O)(C(F)(F)F)C(F)(F)F,98%,73% (inactive),98% (inactive),76.8% (inactive),80.7% (inactive),-3.27% (inactive),84%,80.7%,-5.33% (inactive),5.25% (inactive)
O=c1cc(C(F)F)oc2c1ccc1ccccc12,93.5%,98.5% (inactive),93.5% (inactive),74.8% (inactive),81.7% (inactive),-9.89% (inactive),91.6%,81.7%,-0.91% (inactive),2.33% (inactive)
CC(=O)N1CCc2cc(S(=O)(=O)CCC(=O)N3CCN(C(=O)c4ccco4)CC3)ccc21,99%,88.5% (inactive),99% (inactive),104% (inactive),98.2% (inactive),10.1% (inactive),88.1%,98.2%,-5.47% (inactive),2.95% (inactive)
CC12CCC(C(=O)O)(c3nc(C#N)c(C#N)nc31)C2(C)C (stereo not given),106%,96.5% (inactive),106% (inactive),115% (inactive),91.6% (inactive),6.8% (inactive),84.8%,91.6%,-6.27% (inactive),6.07% (inactive)
CCC(C(=O)Nc1ccccc1C(=O)N1CCCC1)N1C(=O)c2ccccc2C1=O (stereo not given),96.5%,88% (inactive),96.5% (inactive),78.3% (inactive),102% (inactive),5.91% (inactive),95.8%,102%,-3.29% (inactive),-4.83% (inactive)
Cc1ccc(-n2nnnc2SCC(=O)N2CCc3ccccc3C2)cc1,113%,82.5% (inactive),113% (inactive),99.9% (inactive),82.1% (inactive),-8.77% (inactive),90.8%,82.1%,-2.5% (inactive),0.48% (inactive)
c1cncc(-c2nc3c4ccccc4nc(N4CCC(N5CCCCC5)CC4)n3n2)c1,93.5%,79.5% (inactive),93.5% (inactive),80.1% (inactive),84.1% (inactive),2.83% (inactive),81.2%,84.1%,-9.73% (inactive),-0.48% (inactive)
COc1ccc2cc(CN(CCO)C(=O)c3ccc(Br)cc3)c(=O)[nH]c2c1,98%,81.5% (inactive),98% (inactive),90.2% (inactive),110% (inactive),19.2% (inactive),90.3%,110%,-4.93% (inactive),5.41% (inactive)
CC(C)C(C(=O)Nc1ccc2c(c1)OCO2)N1C(=O)c2ccccc2C1=O (stereo not given),122%,92% (inactive),122% (inactive),94.3% (inactive),96.1% (inactive),2.06% (inactive),94.1%,96.1%,-4.03% (inactive),1.15% (inactive)
c1ccc2c(c1)nc(-c1ccncc1)n1nnnc21,96.5%,99.5% (inactive),96.5% (inactive),93.5% (inactive),93.2% (inactive),8.75% (inactive),84.4%,93.2%,-6% (inactive),-0.16% (inactive)
CC1(C)Cc2c(sc3c2c(=N)n(Cc2ccco2)c(=O)n3Cc2ccccc2)CO1,98.5%,88.5% (inactive),98.5% (inactive),90.1% (inactive),71.9% (inactive),28.9% (inactive),43%,71.9%,-1.82% (inactive),-1.27% (inactive)
